This is an account of results in ChEMBL document CHEMBL3259660, “Haloemodin as novel antibacterial agent inhibiting DNA gyrase and bacterial topoisomerase I” (J Med Chem, 2014).

≈ marks a conversion by molar mass, not a printed value. Calls of active or inactive are those of the source. The rule behind the calls is not given here. Where only a bound is given, the exact number is not on record here.

Series [1] has as its system Staphylococcus aureus. Briefly: Antibacterial activity against methicillin-resistant Staphylococcus aureus assessed as growth inhibition by agar dilution assay. It is filed as functional. The method, boiled down: (§1)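 CLSI agar dilution MIC against aerobic and anaerobic strains. Test compounds were dissolved in DMSO and reference antibiotics in sterile water. MIC was taken as the lowest concentration showing no bacterial growth. Each MIC was determined at least twice on separate days, and the higher value was reported. E. coli PQ 37 was cultured in LA medium.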

Series [2] relates to Staphylococcus epidermidis. In words: Antibacterial activity against methicillin-resistant Staphylococcus epidermidis assessed as growth inhibition by agar dilution assay. The series is classed as functional. Summed up: as §1
(In general: In agar dilution, organisms are placed on agar that contains the substance at set levels.)

The subject of series [3] is Enterococcus faecalis. Briefly: microbe, parasite or virus in culture. It is filed as functional. The note with it: ATCC 29212.
Series [4] concerns Enterococcus faecalis. In words: Antibacterial activity against vancomycin-sensitive Enterococcus faecalis assessed as growth inhibition by agar dilution assay. The series is classed as functional.
The test system of series [5] is Escherichia coli. Briefly: Antibacterial activity against Escherichia coli ATCC 25922 assessed as growth inhibition by agar dilution assay. The series is classed as functional. The method, boiled down:
(§2)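 Agar dilution MIC per CLSI (aerobic and anaerobic methods); compounds dissolved in DMSO, reference antibiotics in sterile water. MIC taken as lowest concentration with no visible growth; determined at least twice on separate days, higher value reported. Clinical isolate ranges summarized as MIC50/MIC90.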

A further series has as its system Pseudomonas aeruginosa. Briefly: Antibacterial activity against Pseudomonas aeruginosa ATCC 27853 assessed as growth inhibition by agar dilution assay. It is filed as functional. Summed up: as §2
For series [6], the system named is Escherichia coli. In words: Antibacterial activity against Escherichia coli assessed as growth inhibition at <0.256 mg/ml by agar dilution assay. The series is classed as functional, organism-based.
In series [7] the test system is Staphylococcus aureus. In words: In vivo antibacterial activity against Staphylococcus aureus in New zealand rabbit keratitis model assessed as suppression of conjuctival congestion, conjuctival chemosis, infiltration, operative ulcer area and depth at 4.3 mg/ml administered topically every 4 hrs for four doses every day for 10 days starting 24 hrs post-infection by slit lamp biomicroscopy. It is filed as functional, organism-based. The method, boiled down:
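NZW rabbits (2.0−3.0 kg), anesthetized with iv sodium pentobarbital 30 mg/kg, given intracorneal S. aureus (about 7.5 × 10^6 CFU) from an overnight LB culture. Starting 24 h post-infection, 30 μL drops applied topically per eye every 4 h, four doses daily (8 a.m.–8 p.m.), for 10 days, masked. Test compound in PEG–water (1:1). Slit-lamp biomicroscopy before and after.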

Series [8] is described as follows: Cytotoxicity against CHL cells assessed as cell viability at 0.064 mg/ml after 24 hrs by MTT assay. To be noted: chinese hamster. The series is classed as cell-based, Cricetulus griseus. The method, boiled down:
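CHL fibroblasts seeded at about 5 × 10^4 cells/mL, incubated overnight at 37 °C, 5% CO2, then exposed to compound at different concentrations for 24 h. Viability read by MTT, absorbance at 570 nm, relative to cells in medium alone (100%). Triplicate.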
For orientation: Tetrazolium assays rely on reduction of a dye to a coloured formazan, in cell work by metabolically active cells.

Series [9] is described as follows: Binding affinity to supercoiled pHOT-1 DNA assessed as unwinding of DNA helix by measuring distribution of topoisomers at 10 to 150 uM treated 15 mins prior to human topoisomerase 1 addition for 30 mins by agarose gel electrophoresis.
For the next series, the target named is T1, DNA topoisomerase 1 (Homo sapiens, UniProt P11387).
T1 sequence (P11387 whole entry): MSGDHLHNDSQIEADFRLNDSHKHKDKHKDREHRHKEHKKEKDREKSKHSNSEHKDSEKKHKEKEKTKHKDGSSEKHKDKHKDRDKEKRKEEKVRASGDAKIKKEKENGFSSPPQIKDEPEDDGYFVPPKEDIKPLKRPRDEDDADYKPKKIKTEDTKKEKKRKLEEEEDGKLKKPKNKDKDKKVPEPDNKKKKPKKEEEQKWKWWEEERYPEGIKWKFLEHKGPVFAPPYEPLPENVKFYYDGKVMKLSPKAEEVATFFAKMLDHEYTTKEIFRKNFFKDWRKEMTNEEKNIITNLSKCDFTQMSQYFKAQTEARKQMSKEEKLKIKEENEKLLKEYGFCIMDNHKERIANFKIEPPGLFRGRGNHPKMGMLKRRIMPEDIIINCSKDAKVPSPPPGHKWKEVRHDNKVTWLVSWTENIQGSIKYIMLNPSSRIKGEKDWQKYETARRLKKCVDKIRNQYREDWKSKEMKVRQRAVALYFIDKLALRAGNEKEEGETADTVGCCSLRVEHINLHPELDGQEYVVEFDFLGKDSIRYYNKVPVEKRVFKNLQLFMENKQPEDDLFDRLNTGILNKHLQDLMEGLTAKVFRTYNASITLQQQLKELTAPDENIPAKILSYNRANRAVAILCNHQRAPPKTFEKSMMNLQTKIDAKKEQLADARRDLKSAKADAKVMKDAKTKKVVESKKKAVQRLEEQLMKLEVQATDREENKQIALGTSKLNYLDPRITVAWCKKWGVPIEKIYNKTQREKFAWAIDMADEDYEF
In words: Inhibition of human topoisomerase 1-mediated pHOT-1 DNA relaxation at 10 to 150 uM treated with pHOT-1 substrate for 15 mins prior to enzyme addition for 30 mins by agarose gel electrophoresis. To be noted: 0.5 h.

For series [10], the target named is T2, DNA topoisomerase 1 (Escherichia coli (strain K12)) (UniProt P06612).
T2 sequence (whole entry): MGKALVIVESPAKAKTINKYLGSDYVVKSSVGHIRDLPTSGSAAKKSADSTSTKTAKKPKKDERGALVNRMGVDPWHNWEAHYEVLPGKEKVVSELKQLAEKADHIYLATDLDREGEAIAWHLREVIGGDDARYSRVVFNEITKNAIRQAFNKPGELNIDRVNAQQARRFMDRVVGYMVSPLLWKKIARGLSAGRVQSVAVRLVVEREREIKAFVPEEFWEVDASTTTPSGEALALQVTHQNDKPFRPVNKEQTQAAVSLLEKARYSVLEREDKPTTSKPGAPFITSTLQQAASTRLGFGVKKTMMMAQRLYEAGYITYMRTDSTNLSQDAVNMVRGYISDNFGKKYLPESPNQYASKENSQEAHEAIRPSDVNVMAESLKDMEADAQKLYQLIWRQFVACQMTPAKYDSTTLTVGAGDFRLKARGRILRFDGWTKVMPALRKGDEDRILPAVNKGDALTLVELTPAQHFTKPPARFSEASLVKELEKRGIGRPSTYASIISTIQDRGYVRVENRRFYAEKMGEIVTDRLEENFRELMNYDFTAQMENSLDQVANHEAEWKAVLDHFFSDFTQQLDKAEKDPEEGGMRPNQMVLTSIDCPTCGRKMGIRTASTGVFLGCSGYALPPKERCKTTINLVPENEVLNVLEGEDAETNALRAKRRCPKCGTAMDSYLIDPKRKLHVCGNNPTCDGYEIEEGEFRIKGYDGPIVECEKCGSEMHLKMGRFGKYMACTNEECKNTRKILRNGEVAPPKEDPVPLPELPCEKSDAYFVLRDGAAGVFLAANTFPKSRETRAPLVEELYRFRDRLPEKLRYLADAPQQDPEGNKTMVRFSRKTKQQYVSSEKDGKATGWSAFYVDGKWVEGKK
In words: Inhibition of Escherichia coli topoisomerase 1 assessed as single stranded breaks using pHOT-1 DNA as substrate treated with substrate for 15 mins prior to enzyme addition for 30 mins by agarose gel electrophoresis.

Consider `Cc1cc(O)c2c(c1)C(=O)c1c(I)c(O)c(I)c(O)c1C2=O`, for which the MIC with Staphylococcus aureus [1] is 4 µg/mL (≈ 7.66 µM); in series [2] it was 4 µg/mL (≈ 7.66 µM); in the series with Enterococcus faecalis [3] it was 16 µg/mL (≈ 30.6 µM); in the series with Enterococcus faecalis [4], 8 µg/mL (≈ 15.3 µM); in the series on Escherichia coli [5], above 256 µg/mL; in the series with Pseudomonas aeruginosa, above 256 µg/mL. The “growth inhibition (GI)” value with Escherichia coli [6] was “inactive”. In addition, the inhibition result in the series with Staphylococcus aureus [7] was “Active”. Further, in series [8], the Activity entry was “Non-toxic”. Further, the outcome in series [9] and in [10] was inactive. The “inhibition (INH)” value against DNA topoisomerase 1 is given as “Not Active”.
